Results reported in ChEMBL document CHEMBL1126325, “Inhibition of pig kidney L-aromatic amino acid decarboxylase by 2,3-methano-m-tyrosines” (J Med Chem, 1992).

Tests used:
[1] = target: T1, Aromatic-L-amino-acid decarboxylase (Sus scrofa) (UniProt P80041); assay: Relative inhibitory comparison to that of (+)D-m-Tyrosine.
T1 sequence (whole entry): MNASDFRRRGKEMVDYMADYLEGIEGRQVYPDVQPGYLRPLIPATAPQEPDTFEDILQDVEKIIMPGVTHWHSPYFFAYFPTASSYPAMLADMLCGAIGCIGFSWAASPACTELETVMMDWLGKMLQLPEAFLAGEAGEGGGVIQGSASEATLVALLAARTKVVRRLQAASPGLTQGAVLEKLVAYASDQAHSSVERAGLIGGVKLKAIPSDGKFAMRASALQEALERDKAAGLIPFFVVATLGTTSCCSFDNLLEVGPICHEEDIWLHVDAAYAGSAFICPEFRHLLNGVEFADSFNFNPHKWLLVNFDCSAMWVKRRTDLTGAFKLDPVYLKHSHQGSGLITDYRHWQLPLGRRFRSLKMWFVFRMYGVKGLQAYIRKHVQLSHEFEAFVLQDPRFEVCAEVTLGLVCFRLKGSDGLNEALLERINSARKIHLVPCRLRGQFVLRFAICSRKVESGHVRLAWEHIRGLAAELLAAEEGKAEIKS

[2] = target: T2, Aromatic-L-amino-acid decarboxylase (Sus scrofa, UniProt P80041); assay: Inhibitory activity against pig kidney L-aromatic amino acid decarboxylase (Dopa decarboxylase)
T2 sequence (P80041 whole entry): T1 sequence (whole entry)
How it was run: (§1)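 The enzyme was purified from pig kidney. The crude extract was clarified with Bioacryl-BP-1000 and centrifuged, then run over DEAE-cellulose, phenyl Sepharose CL-4B and Sephacryl S-300. Decarboxylase activity was measured by a continuous spectrophotometric CO₂-detection procedure using a commercial CO₂ kit. Inhibition was expressed as Ki.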

[3] = target: T2, Aromatic-L-amino-acid decarboxylase; assay: Inhibitory activity against pig kidney L-aromatic amino acid decarboxylase (Dopamine decarboxylase); how it was run: as §1

SMILES	Relative inhibition [1]	Ki [2] [µM]	Ki [3] [µM]
N[C@]1(C(=O)O)C[C@@H]1c1cccc(O)c1	3	330	
NC1(C(=O)O)CC1c1cccc(O)c1 (single isomer, unassigned; (-)) [listing 1 of 2 here]		630	
NC1(C(=O)O)CC1c1cccc(O)c1 (single isomer, unassigned; (-)) [listing 2 of 2 here]	1.6		
NC1(C(=O)O)CC1c1cccc(O)c1 (single isomer, unassigned; (+)) [listing 2 of 2 here]			22

Results, then the compound that gave them:

Relative inhibition [1]	Ki [2] [µM]	Ki [3] [µM]	SMILES
45.4			NC1(C(=O)O)CC1c1cccc(O)c1 (single isomer, unassigned; (+)) [listing 1 of 2 here]
20.4	49		N[C@@]1(C(=O)O)C[C@H]1c1cccc(O)c1
